Assays:
[1] = Inhibition of L-type calcium channel subunits alpha1C, beta1b, and alpha2-delta subunits expressed in Human embryonic kidney tsa-201 cells; format: cell-based
In short: (§1)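 Whole-cell patch clamp on GFP-positive tsa-201 cells transiently co-transfected (calcium phosphate) with α1C, β1b, α2-δ and GFP, then held at 28 °C for 2–4 days. Bath contained 5 mM BaCl2 as the charge carrier (pH 7.2), and pipettes held CsMS/EGTA. Currents were elicited from −80 mV to test potentials. Compound was diluted from a 10 mM DMSO stock and microperfused, and dose–response curves were fitted individually.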

[2] = Maximum inhibition of L-type calcium channel expressed in HEK tsa-201 cells from Patch Clamp analysis; format: functional, HEK293; in short: as §1
Homo sapiens = species: Homo sapiens; test: Percent recovery of Human embryonic kidney tsa-201 cells; format: functional

SMILES	IC50 [1] [nM]	Max inhibition [2]	Recovery (Homo sapiens) [%]
COC(=O)C1=C(C)N=C(C)/C(=C(/O)OC)C1c1c(-c2ccc(F)cc2)noc1C (stereo not given)	2710	93	66
CCOC(=O)C1=C(C)N=C(C)/C(=C(/O)OCC)C1c1c(C)noc1CCc1ccccc1 (stereo not given)	1790	100	46
COC(=O)C1=C(C)N=C(C)/C(=C(/O)OC)C1c1c(-c2ccc(Cl)cc2)noc1C (stereo not given)	1740	85	64
CCOC(=O)C1=C(C)N=C(C)/C(=C(/O)OCC)C1c1c(-c2ccccc2Cl)noc1C (stereo not given)	9680	70	65
CCOC(=O)C1=C(C)N=C(C)/C(=C(/O)OCC)C1c1c(C)noc1CCc1cccc(OC)c1 (stereo not given)	1590	100	49
CCOC(=O)C1=C(C)N=C(C)/C(=C(/O)OCC)C1c1c(C)noc1CCc1ccc2ccccc2c1 (stereo not given)	1180	100	41
CCOC(=O)C1=C(C)N=C(C)/C(=C(/O)OCC)C1c1c(C)noc1C (stereo not given)	8100	100	87
CCOC(=O)C1=C(C)N=C(C)/C(=C(/O)OCC)C1c1c(-c2cc(Cl)ccc2OC)noc1C (stereo not given)	6860	33	82
CCOC(=O)C1=C(C)N=C(C)/C(=C(/O)OCC)C1c1c(-c2ccc(Cl)cc2)noc1C (stereo not given)		100	77
CCOC(=O)C1=C(C)N=C(C)/C(=C(/O)OCC)C1c1c(-c2cccc(Cl)c2)noc1C (stereo not given)	1980	100	65
CCOC(=O)C1=C(C)N=C(C)/C(=C(/O)OCC)C1c1c(C)noc1CCc1cccc(Br)c1 (stereo not given)	130	100	48
CCOC(=O)C1=C(C)N=C(C)/C(=C(/O)OCC)C1c1c(-c2ccccc2OC)noc1C (stereo not given)		55	69
COC(=O)C1=C(C)N=C(C)/C(=C(/O)OC)C1c1c(-c2ccc(Br)cc2)noc1C (stereo not given)	580	88	60
CCOC(=O)C1=C(C)N=C(C)/C(=C(/O)OCC)C1c1c(C)noc1CCc1cccc2ccccc12 (stereo not given)	470	76	43
